This data set can be described thus: Toxicity liver stage against HepG2, at 10uM. The class given is cell-based. On the set-up: test concentration 10 uM, cell line HepG2-A16-CD81EGFP. Conditions: human, HepG2-A16-CD81EGFP cells; read-out: INHIBITION
An outline of the steps:
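Uninfected HepG2-A16-CD81EGFP cells, 3 × 10^3 per well, 1536-well, plated on prespotted compound at 10 μM final, parasite-free screening media added to match infected plates; puromycin 10 μM positive, DMSO 0.5% negative; run in parallel with 48 h PbLuc assay at 37 °C, 5% CO2; viability by CellTiter-Glo luminescence, normalized to controls.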
With `CC(C)(C)NC(=O)c1ccc(COCC(F)(F)F)o1`, the cytotoxicity at 10 µM is -0.585%.

With `Cc1c(CN2CCCCC2)c(O)n(CCCO)c(=O)c1C#N`, the cytotoxicity at 10 µM was -5.03%.

For `Fc1ccc(OCc2nnc([C@H]3CCN(Cc4ccncc4)C3)o2)cc1`, the cytotoxicity at 10 µM is -1.81%.

On to `CCCNC(=O)C[C@@H]1CCN(C(=O)c2cccnc2)C[C@@H]1CC`, for which the cytotoxicity at 10 µM was -0.171%.

For the molecule `CCC(CC)C(=O)n1ccn(S(=O)(=O)c2ccc(C)cc2)c1=O`, the cytotoxicity at 10 µM amounted to 11.5%.

For the molecule `Cc1ccc(C)c(-n2ncc(C(=O)NCC3COC(C)(C)O3)c2N)c1` (stereo unspecified), the cytotoxicity at 10 µM was -4.06%.

Consider `COc1coc(C(=O)Nc2ccncc2)cc1=O`, for which the cytotoxicity at 10 µM was -14.4%.

For the molecule `O=C1CCSCC(C(=O)NCc2nc(-c3ccccc3)no2)N1` (stereo unspecified), the cytotoxicity at 10 µM was -4.66%.

As to `CN(C)C(=O)[C@H]1CC[C@@H]2[C@@H](CCN2C(=O)N(C)C)O1`, the cytotoxicity at 10 µM amounted to 20.3%.

For `COc1ncccc1CN1CC[C@H]2O[C@H](c3nnc(C)o3)CC[C@H]21`, the cytotoxicity at 10 µM is 15.1%.

As for `CN1C(=O)C2(CCN(C(=O)c3cccnc3)CC2)c2cccc(F)c21`, the cytotoxicity at 10 µM was -1.06%.

As for `C1CC(CN2CC[C@@H]3O[C@@H](c4nnc(C5CC5)o4)C[C@H]3C2)CCO1`, the cytotoxicity at 10 µM was determined as 5.35%.

Consider `CC[C@@H]1N(Cc2ccccn2)CCC[C@]12CCC(=O)N2CCOC`, for which the cytotoxicity at 10 µM was determined as 8.01%.

Take `Cc1cc(C)c(C#N)c(N2CCC(Cc3ccccc3)CC2)n1`: the cytotoxicity at 10 µM is -11.8%.

For the molecule `O=S(=O)(NCC1(O)CCOc2ccccc21)c1cccs1` (stereo unspecified), the cytotoxicity at 10 µM is -16.8%.

As to `COc1ccc(-c2cc(C(=O)N3N=C(C)CC3(O)C(F)(F)F)[nH]n2)cc1` (stereo unspecified), the cytotoxicity at 10 µM is 1.36%.

With `O=C(O)C1CCCN1c1nc(C2CC2)cc(C(F)(F)F)n1` (stereo unspecified), the cytotoxicity at 10 µM came to 7.55%.

Turning to `NC(=O)c1cnn2c(C3CCN(CCO)CC3)ccnc12`, the cytotoxicity at 10 µM worked out at 0.695%.

As to `CCN(Cc1ccncc1)CC1(C)Cc2c(N)nc(N)nc2O1` (stereo unspecified), the cytotoxicity at 10 µM amounted to 2.15%.

Consider `CS(=O)(=O)N1CC2(CCN(Cc3ccccn3)C2)Cc2ccccc21` (stereo unspecified), for which the cytotoxicity at 10 µM is 8.08%.

As for `O=C(O)c1cc(Br)cnc1OCC1CC1`, the cytotoxicity at 10 µM is 6.43%.

As to `CCc1ccccc1OCC(=O)Nc1ccnc(OCCN(C)C)c1`, the cytotoxicity at 10 µM came to 17.8%.

On to `COc1ccc(CNC(c2cccc(F)c2)c2cnn(C)c2)cc1` (stereo unspecified), for which the cytotoxicity at 10 µM worked out at 4.91%.

`O=C(C(c1ccccc1)S(=O)(=O)c1ccccn1)N1CCCC1` (stereo unspecified): the cytotoxicity at 10 µM came out at 7.27%.

`CC(C(=O)NC1CCCC1)S(=O)(=O)Cc1noc(C(C)(C)C)n1` (stereo unspecified): the cytotoxicity at 10 µM was -9.41%.

On to `COc1ccncc1NC(=O)C1(c2ccccc2)CC1`, for which the cytotoxicity at 10 µM was found to be 2.72%.

For the molecule `Cc1cc(C(=O)N(C)CCN(C)C(=O)OC(C)(C)C)oc1C`, the cytotoxicity at 10 µM amounted to 3.51%.

As to `Cc1ccc(CC(NC(=O)CN(C)C2CC2)c2ccccn2)cc1` (stereo unspecified), the cytotoxicity at 10 µM was found to be 5.33%.

For the molecule `CCOc1ncccc1CNS(=O)(=O)c1ccc2c(c1)CCO2`, the cytotoxicity at 10 µM came to 7.95%.

As for `CC(C)Cn1ncc(C(=O)O)c1C1CC1`, the cytotoxicity at 10 µM is -14%.

`CCc1ccc(C(COC)NC(=O)c2ccc(F)c(NC(C)=O)c2)o1` (stereo unspecified): the cytotoxicity at 10 µM was -11.1%.

On to `CC(=O)N(Cc1ncc(C)o1)C1CCN(Cc2cnc(C)s2)C1` (stereo unspecified), for which the cytotoxicity at 10 µM stood at 5.42%.

For `COc1cc(CN(C)C(=O)NC2CC2)ccc1SC`, the cytotoxicity at 10 µM was -8.01%.

In the case of `COc1cc(CN(C)C(=O)NCC(=O)NC(C)C)ccc1SC`, the cytotoxicity at 10 µM is -15.5%.

`CCC(C)NC(=O)NCCC(=O)N1CCN(c2ccccn2)CC1` (stereo unspecified): the cytotoxicity at 10 µM came to 4.22%.

`COc1cccc(S(=O)(=O)CCNC(C)Cn2cccn2)c1` (stereo unspecified): the cytotoxicity at 10 µM is -3.34%.

For `Cc1cc(C(C)NC(=O)CCn2nnc3ccccc3c2=O)c(C)o1` (stereo unspecified), the cytotoxicity at 10 µM came to 3.81%.

With `O=C(NCCCOCC1CC1)Nc1ccc(F)cc1`, the cytotoxicity at 10 µM was found to be 3.09%.

Turning to `CCOCCNC(=O)c1ccc(OC)cc1I`, the cytotoxicity at 10 µM was found to be 6.53%.

Take `O=c1cc(CNCc2ccc3c(c2)OCO3)nc2ccccn12`: the cytotoxicity at 10 µM is -6.17%.

In the case of `CCOCCn1nnc(C2(NC(=O)c3ccccc3)CCCC2)n1`, the cytotoxicity at 10 µM was 21.9%.

Take `Cc1ccc(S(=O)(=O)NCCNC(=O)c2ccoc2)cc1F`: the cytotoxicity at 10 µM was -5.69%.

Regarding `Cc1cc(C)n(CC(=O)N2CCC(c3nc(C)no3)CC2)n1`, the cytotoxicity at 10 µM amounted to 1.2%.

Regarding `CCOC(=O)c1c(NC(=O)CN2CCN(C(C)=O)CC2)sc2c1CCC2`, the cytotoxicity at 10 µM is -5.33%.

In the case of `CC(C1CC1)N(C(=O)NCCCn1nc2ccccn2c1=O)C1CC1` (stereo unspecified), the cytotoxicity at 10 µM was -21.4%.

For `O=C(c1cscn1)N1CCC[C@]2(C[C@H](OCC3CC3)CO2)C1`, the cytotoxicity at 10 µM is -2.86%.

As for `COc1ccccc1CN1CCC2(CC1)CC(Oc1ccccn1)CO2` (stereo unspecified), the cytotoxicity at 10 µM is -1.96%.

As to `O=C(c1ccc(-c2ccsc2)nc1)N1CCCN(C2CCCCC2)CC1`, the cytotoxicity at 10 µM was 6.67%.

`COc1ccccc1OC1CN(Cc2ccc(C(=O)O)cc2)C1`: the cytotoxicity at 10 µM is -8.98%.

Regarding `CN1CC2(CCN(C(=O)c3cc(-n4cccn4)ccc3Cl)CC2)OC1=O`, the cytotoxicity at 10 µM was 2.3%.

For the molecule `Cn1nccc1C(=O)N1CCN(C(=O)C2CC2)[C@@H]2CS(=O)(=O)C[C@@H]21`, the cytotoxicity at 10 µM came to 3.11%.

As for `O=C(O)[C@H]1C[C@H](C(=O)NC2CC2)CN(Cc2ccc(-c3cc[nH]n3)s2)C1`, the cytotoxicity at 10 µM was determined as 2.89%.

With `COc1cccc2c1OCC(Cc1cnc(N)c(C)c1)C2` (stereo unspecified), the cytotoxicity at 10 µM came to 3.36%.

Regarding `Cc1nc2c(c(=O)n1C)CCN(C(=O)CCc1ccccc1O)CC2`, the cytotoxicity at 10 µM came to 0.53%.

With `CCn1nc(CC(C)C)cc1C(=O)N1CCCC(C#N)C1` (stereo unspecified), the cytotoxicity at 10 µM was -8.2%.

Consider `Cc1nc(C(=O)N(Cc2c(C)nn(C)c2C)C(C)C)cs1`, for which the cytotoxicity at 10 µM worked out at 3.57%.

For the molecule `CC(C)c1nccn1C(C)C(=O)NC1CCN(S(C)(=O)=O)CC1` (stereo unspecified), the cytotoxicity at 10 µM is -2.86%.

As to `Cc1nc[nH]c1CN1CCN(C(=O)C2(C)CC2)[C@H]2CS(=O)(=O)C[C@H]21`, the cytotoxicity at 10 µM is -4.76%.

On to `CCCNS(=O)(=O)c1ccc2[nH]c(=O)cc(C)c2c1`, for which the cytotoxicity at 10 µM was -3.37%.

In the case of `CN1Cc2ccccc2CC1C(=O)N1CCN(CCS(C)(=O)=O)CC1` (stereo unspecified), the cytotoxicity at 10 µM was found to be 15.1%.

With `COCCCC1(CO)CCCN(CCc2ccccc2)C1` (stereo unspecified), the cytotoxicity at 10 µM was -9.99%.

For the molecule `CCn1nccc1C(=O)NC(Cn1cccn1)C(C)(C)C` (stereo unspecified), the cytotoxicity at 10 µM is -9.24%.

On to `O=C(c1cc[nH]n1)N1CCCC(c2cccc(-n3ccnc3)n2)C1` (stereo unspecified), for which the cytotoxicity at 10 µM was found to be 6.88%.

In the case of `CCc1ccsc1C(=O)NCCn1nc2ccccn2c1=O`, the cytotoxicity at 10 µM was -12.2%.

Consider `Cc1cc(NC(=O)CN2CCN(c3nccs3)C(C)C2)on1` (stereo unspecified), for which the cytotoxicity at 10 µM was -5.35%.

For the molecule `Cc1n[nH]c(C)c1NC(=O)CN1CCN(c2nccs2)C(C)C1` (stereo unspecified), the cytotoxicity at 10 µM was -17.6%.

For the molecule `O=C(CCCOc1ccccc1)N1CCCC(n2cncn2)C1` (stereo unspecified), the cytotoxicity at 10 µM was -8.57%.

For `CCCNC(=O)CCOc1cccc(F)c1`, the cytotoxicity at 10 µM is 4.75%.

For the molecule `Cc1nc(C2CCCN(C(=O)c3c[nH]c(C(C)C)n3)C2)no1` (stereo unspecified), the cytotoxicity at 10 µM is -7.52%.

Turning to `NC(=O)C1CCN(C(=O)CCCc2nnc(-c3ccccc3)o2)C1` (stereo unspecified), the cytotoxicity at 10 µM was -19.8%.

`Cc1ncsc1C(=O)NC1CCN(CCC#N)CC1`: the cytotoxicity at 10 µM is -8.87%.

With `Cc1nnc(NC(=O)CN2CCc3c(nc(C4CC4)n3C)C2)s1`, the cytotoxicity at 10 µM is -8.51%.

For `O=C(NCCOCC(F)(F)F)c1ccc(-c2ccccc2)[nH]c1=O`, the cytotoxicity at 10 µM is -13.9%.

Consider `CC(C)c1nccn1C1CCCN(C(=O)C2=NN(C)C(=O)CC2)C1` (stereo unspecified), for which the cytotoxicity at 10 µM is -24.6%.

Take `CC(Cn1cccn1)NC(=O)N1CCCN(Cc2cccs2)CC1` (stereo unspecified): the cytotoxicity at 10 µM is -13.5%.

For the molecule `COc1ccc(NC(=O)N2CCCC2c2ccncc2)cn1` (stereo unspecified), the cytotoxicity at 10 µM amounted to 0.165%.

As for `Cc1nn(C)c(N2CCOCC2)c1CNC(c1cccs1)C(C)C` (stereo unspecified), the cytotoxicity at 10 µM is -2.53%.

As for `CC(C)Oc1cccc(CNC(=O)NC(C)(C(=O)O)c2ccco2)c1` (stereo unspecified), the cytotoxicity at 10 µM was -2.77%.

For the molecule `CCCNC(=O)CN1CCC(C(=O)Nc2cnn(CC)c2)CC1`, the cytotoxicity at 10 µM was -2.04%.

`Cc1cc(C)n(CC2CCCN2C(=O)c2cnn(C)c2C2CC2)n1` (stereo unspecified): the cytotoxicity at 10 µM was -0.489%.

As for `COc1cc(CNC(=O)CNc2cc(Cl)ccc2OC)ccn1`, the cytotoxicity at 10 µM was -8.92%.

Turning to `FC(F)(F)Cn1ccnc1CN1CCCC1c1noc(C2CC2)n1` (stereo unspecified), the cytotoxicity at 10 µM was found to be 1.78%.

On to `CN(Cc1nnc(C2CC2)o1)C1CCN(CCCc2cnn(C)c2)C1` (stereo unspecified), for which the cytotoxicity at 10 µM was determined as 5.27%.

As for `COCc1nc(C(=O)N2CCCC2c2ccccc2C)cs1` (stereo unspecified), the cytotoxicity at 10 µM worked out at 4.28%.

Take `Cc1cnn(CCC(=O)N2CCN(c3ncccc3Cl)CC2)c1`: the cytotoxicity at 10 µM was determined as 2.41%.

As for `CC(O)CN1CCC(CNCc2cccc(Br)c2)CC1` (stereo unspecified), the cytotoxicity at 10 µM was -12.1%.

With `CN(C)C(=O)c1ccc(CNC(=O)NCCN(C)C2CCCC2)cc1`, the cytotoxicity at 10 µM is -5.58%.

For `COCCc1noc(CN2CCOC(Cn3nc(C)cc3C)C2)n1` (stereo unspecified), the cytotoxicity at 10 µM is -6.66%.

Consider `Cc1ncsc1C(=O)N1CCCN(Cc2cscn2)CC1`, for which the cytotoxicity at 10 µM is -9.67%.

On to `COc1cccc(CCC(=O)N2CCC[C@@H](N)[C@@H]2c2ccccc2F)c1`, for which the cytotoxicity at 10 µM stood at 8.3%.

`CCOc1ccc(C(=O)N2CCN(c3nccn3C)CC2)cc1`: the cytotoxicity at 10 µM turned out to be 5.89%.

Regarding `Cn1cc(CN2CCn3cc(CNC(=O)C4CCC4)nc3C2)cn1`, the cytotoxicity at 10 µM was -6.66%.

Turning to `COc1nn(C)c2c1CCCN(C(=O)c1ccc3ccccc3n1)C2`, the cytotoxicity at 10 µM is 13.7%.

Turning to `O=C(C1CCOCC1)N1CCO[C@H]2[C@H](OCc3ccncc3)CC[C@@H]21`, the cytotoxicity at 10 µM was -2.53%.

For `CN(C)C(=O)[C@H]1CC[C@@H]2[C@@H](CCN2Cc2ccccn2)O1`, the cytotoxicity at 10 µM is 3.21%.

Turning to `O=c1[nH]c2cn(-c3ccccc3)c(=O)n2[nH]1`, the cytotoxicity at 10 µM was -11.5%.

The values are drawn from ChEMBL document CHEMBL4513216, “Probing the Open Global Health Chemical Diversity Library for Multistage-Active Starting Points for Next-Generation Antimalarials” (ACS Infect Dis, 2020).
